In brackets after ≈: the same amount, converted by molar mass.
What was measured:
Format in all cases: functional
[1] = tested on: Staphylococcus aureus; experiment: Antimicrobial activity against Staphylococcus aureus ATCC 29213 after 72 hrs by broth microdilution assay; settings: ATCC 29213, 72 h
[2] = tested on: Mycobacterium tuberculosis; experiment: Antimicrobial activity against isoniazid and rifampin-susceptible Mycobacterium tuberculosis clinical isolates after 7 days by broth microdilution assay; settings: 168 h
Summary of the method: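 Alamar Blue broth microdilution in 7H9GC broth (Middlebrook 7H9 base, glycerol, Casitone, 10% OADC). Drug stock 1 mg/ml in 100% DMSO, diluted in broth to a final 0.03 to 8 μg/ml. M. tuberculosis H37Rv served as the susceptible-strain control. Isoniazid and rifampin resistance was assigned beforehand by the proportion method.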

[3] = tested on: Mycolicibacterium fortuitum; experiment: Antimicrobial activity against Mycobacterium fortuitum clinical isolates after 7 days by broth microdilution assay; settings: 168 h
[4] = tested on: Mycobacterium gordonae; experiment: Antimicrobial activity against Mycobacterium gordonae after 7 days by broth microdilution assay; settings: 168 h
Summary of the method: (§1)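 Slowly growing mycobacteria were identified by phenotype and hsp65 PCR-RFLP. MIC by CLSI broth microdilution in cation-adjusted Mueller-Hinton broth with OADC supplement at a final 10%. Final drug range 0.06 to 16 μg/ml. Read after 7 days at 35°C. S. aureus ATCC 29213 was run as a quality control with each plate lot.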

[5] = tested on: Mycobacterium avium complex sp.; experiment: Antimicrobial activity against Mycobacterium avium complex clinical isolates after 7 days by broth microdilution assay; settings: 168 h; summary of the method: as §1
[6] = tested on: Mycobacteroides abscessus; experiment: Antimicrobial activity against Mycobacterium abscessus clinical isolates after 7 days by broth microdilution assay; settings: 168 h
[7] = tested on: Mycobacteroides chelonae; experiment: Antimicrobial activity against Mycobacterium chelonae clinical isolates after 7 days by broth microdilution assay; settings: 168 h
[8] = tested on: Mycobacterium kansasii; experiment: Antimicrobial activity against Mycobacterium kansasii after 7 days by broth microdilution assay; settings: 168 h; summary of the method: as §1

For `COc1c(N2CC[C@@H](C(C)(C)N)C2)c(F)cc2c(=O)c3c(=O)[nH]sc3n(C3CC3)c12`, the MIC [1] was no more than 0.06 µg/mL, the MIC50 [2] was 0.0625 µg/mL (≈ 0.145 µM) and the MIC90 [2] was 0.125 µg/mL (≈ 0.289 µM). The MIC50 [3] was no more than 0.0625 µg/mL, the MIC90 [3] was no more than 0.0625 µg/mL and the MIC [4] was 0.12 µg/mL (≈ 0.277 µM). For the same compound, the MIC50 [5] was 0.25 µg/mL (≈ 0.578 µM), the MIC90 [5] was 4 µg/mL (≈ 9.25 µM) and the MIC [6] was 16 µg/mL (≈ 37 µM). It also gave an MIC [7] of 8 µg/mL (≈ 18.5 µM) and an MIC [8] of 0.12 µg/mL (≈ 0.277 µM).

— ChEMBL document CHEMBL1255469, “In vitro activity of a new isothiazoloquinolone, ACH-702, against Mycobacterium tuberculosis and other mycobacteria” (2010)
